ChEMBL document CHEMBL1155435, “Design, synthesis and evaluation of constrained tetrahydroimidazopyrimidine derivatives as antagonists of corticotropin-releasing factor type 1 receptor (CRF1R)” (Bioorg Med Chem Lett, 2010)
Calls of active or inactive are those of the source. The rule behind the calls is not given here.

test system: not listed separately; assay: Drug level in mouse brain at 32 mg/kg, ip after 1 hr; assay type: ADME, organism-based; design: dose 32 mg/kg, route intraperitoneal; details: read-out: Drug uptake
Procedure, shortened: (§1)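 Mice were dosed ip at 32 mg/kg in cremophor/DMSO/water (1:1:8). Brain and plasma were sampled at 30 min and 1 h after dosing. Brain level is given as ng compound per g brain, alongside the brain/plasma concentration ratio.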

For `CCCN(Cc1c(C(F)(F)F)nc2n1CCCN2c1c(C)cc(C)cc1C)CC1CC1`, the concentration at 1 h was 217 ng/g.

test system: Mus musculus; assay: Anxiolytic activity in ip dosed mouse assessed as decrease reduction of stretched attenuated postures by canopy test; assay type: functional; details: not given
Procedure, shortened: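 Mouse canopy test for anxiety-like behaviour. Compound was given ip in cremophor/DMSO/water (1:1:8) at several doses. The read-out was the total count of stretched attend postures. The protocol follows an earlier report.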

For `CCCN(Cc1c(C(F)(F)F)nc2n1CCCN2c1c(C)cc(C)cc1C)CC1CC1`, the Activity was “Active”.

test system: not listed separately; assay: Drug level in mouse brain at 32 mg/kg, ip after 30 mins; assay type: ADME, organism-based; design: dose 32 mg/kg, route intraperitoneal; details: read-out: Drug uptake; procedure, shortened: as §1

For `CCCN(Cc1c(C(F)(F)F)nc2n1CCCN2c1c(C)cc(C)cc1C)CC1CC1`, the concentration at 0.5 h was 352 ng/g.

test system: not listed separately; assay: Ratio of drug level in mouse brain to plasma at 32 mg/kg, ip after 1 hr; assay type: ADME, organism-based; design: dose 32 mg/kg, route intraperitoneal; details: not given; procedure, shortened: as §1

In the case of `CCCN(Cc1c(C(F)(F)F)nc2n1CCCN2c1c(C)cc(C)cc1C)CC1CC1`, the Kp at 1 h is reported as 1.

biological target: T1, Corticotropin-releasing factor receptor 1 (Homo sapiens, UniProt P34998); assay: Displacement of [125I]Tyr-o-CRF from human CRFR1 expressed in human IMR32 cells; assay type: cell-based, IMR-32; details: not given
T1 sequence (P34998 whole entry): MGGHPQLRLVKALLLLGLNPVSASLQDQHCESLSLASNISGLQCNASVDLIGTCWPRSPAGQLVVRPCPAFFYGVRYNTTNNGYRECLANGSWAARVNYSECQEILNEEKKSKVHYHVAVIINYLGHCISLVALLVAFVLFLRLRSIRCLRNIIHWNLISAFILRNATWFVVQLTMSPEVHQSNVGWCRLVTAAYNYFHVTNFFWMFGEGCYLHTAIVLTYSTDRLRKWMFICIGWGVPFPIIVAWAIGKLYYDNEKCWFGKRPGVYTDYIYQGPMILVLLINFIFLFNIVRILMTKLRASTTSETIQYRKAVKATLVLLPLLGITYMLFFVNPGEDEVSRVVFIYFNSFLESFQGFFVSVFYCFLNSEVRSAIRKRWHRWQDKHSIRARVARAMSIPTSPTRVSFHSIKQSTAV
Procedure, shortened: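 Radioligand displacement of [125I]-Tyr-o-CRF from human CRF1 receptor expressed endogenously on intact IMR-32 human neuroblastoma cells. The protocol follows an earlier report.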

`CCCN(CCC(F)(F)F)Cc1c(C(F)(F)F)nc2n1CCCN2c1c(C)cc(C)cc1C` and `C=CCN(CCC)Cc1c(C(F)(F)F)nc2n1CCCN2c1c(C)cc(C)cc1C` are within 1.5-fold of each other in Ki: 63 nM for the first, 48 nM for the second.

Going from `Cc1cc(C)c(N2CCCn3c2nc(C(F)(F)F)c3CN2CCOCC2)c(C)c1` to `Cc1cc(C)c(N2CCCn3c2nc(C(F)(F)F)c3CN2CCSCC2)c(C)c1`, the Ki falls from 1510 nM to 441 nM (3.4-fold).

`C=CCN(CC=C)C(=O)c1c(CC)nc2n1CCC(=O)N2c1c(C)cc(C)cc1C` and `C=CCN(CC=C)C(=O)c1c(C)nc2n1CCC(=O)N2c1c(C)cc(C)cc1C` cannot be ordered by Ki: > 5000 nM for the first, > 5000 nM for the second.

First: CCCN(CCc1ccccc1)C(=O)c1c(C)nc2n1CCCN2c1c(C)cc(C)cc1C
Second: CCCN(Cc1ccccc1)C(=O)c1c(C)nc2n1CCCN2c1c(C)cc(C)cc1C
The Ki of the first is lower: 1700 nM for the first, > 5000 nM for the second. The first binds more tightly here.

Going from `C=CCN(CC=C)C(=O)c1c(C(F)(F)F)nc2n1CCCN2c1c(C)cc(C)cc1C` to `CCCN(CC1CC1)C(=O)c1c(C(F)(F)F)nc2n1CCCN2c1c(C)cc(C)cc1C`, the Ki rises from 19 nM to 1200 nM (63-fold). The first binds more tightly here.

`CCCN(CC1CC1)C(=O)c1c(CC)nc2n1CCC(=O)N2c1c(C)cc(C)cc1C` and `CCCN(CC1CC1)C(=O)c1c(C)nc2n1CCC(=O)N2c1c(C)cc(C)cc1C` cannot be ordered by Ki: > 5000 nM for the first, > 5000 nM for the second.

`Cc1cc(C)c(N2C(=O)CCn3c2nc(C)c3C(=O)N2CCOCC2)c(C)c1` and `Cc1cc(C)c(N2C(=O)CCn3c2nc(C)c3C(=O)N2CCN(c3ccccc3F)CC2)c(C)c1` cannot be ordered by Ki: > 5000 nM for the first, > 5000 nM for the second.

First: Cc1cc(C)c(N2CCCn3c2nc(C(F)(F)F)c3CN(CC2CC2)CC(F)(F)C(F)(F)F)c(C)c1
Second: Cc1cc(C)c(N2CCCn3c2nc(C(F)(F)F)c3CN(CC2CC2)CC(F)(F)F)c(C)c1
The Ki of the first is 1.8-fold higher: 14 nM for the first, 8 nM for the second. The second binds more tightly here.

`CCN(Cc1c(C(F)(F)F)nc2n1CCCN2c1c(C)cc(C)cc1C)CC1CC1` and `CCCN(Cc1c(C(F)(F)F)nc2n1CCCN2c1c(C)cc(C)cc1C)CC1CC1` are within 1.5-fold of each other in Ki: 31 nM for the first, 32 nM for the second.

`CCCN(CCC)C(=O)c1c(C)nc2n1CCC(=O)N2c1c(C)cc(C)cc1C` and `CCCN(CCC)C(=O)c1c(CC)nc2n1CCC(=O)N2c1c(C)cc(C)cc1C` cannot be ordered by Ki: > 5000 nM for the first, > 5000 nM for the second.

`Cc1cc(C)c(N2CCCn3c2nc(C(F)(F)F)c3CN2CC=CCC2)c(C)c1` and `Cc1cc(C)c(N2CCCn3c2nc(C(F)(F)F)c3CN2CCCCC2)c(C)c1` are within 1.5-fold of each other in Ki: 364 nM for the first, 245 nM for the second.

`C=CCN(CCC)C(=O)c1c(C)nc2n1CCCN2c1c(C)cc(C)cc1C` and `CCCN(CC1CC1)C(=O)c1c(C)nc2n1CCCN2c1c(C)cc(C)cc1C` cannot be ordered by Ki: > 5000 nM for the first, > 5000 nM for the second.

Compared with `Cc1cc(C)c(N2CCCn3c2nc(C(F)(F)F)c3CN2CCCN(C)CC2)c(C)c1`, `CCCN(Cc1c(C(F)(F)F)nc2n1CCCN2c1c(C)cc(C)cc1C)CC1CCC1` is lower in Ki: > 5000 nM for the first, 21 nM for the second. The second binds more tightly here.

`Cc1cc(C)c(N2CCCn3c2nc(C)c3C(=O)N(CC2CC2)CC2CC2)c(C)c1` and `CCCN(CC1CCC1)C(=O)c1c(C)nc2n1CCCN2c1c(C)cc(C)cc1C` are within 1.5-fold of each other in Ki: 3400 nM for the first, 3300 nM for the second.

Going from `CCCN(CC1CC1)C(=O)c1c(CC)nc2n1CCCN2c1c(C)cc(C)cc1C` to `CCCCN(CC)C(=O)c1c(CC)nc2n1CCC(=O)N2c1c(C)cc(C)cc1C`, the Ki rises from 2300 nM to > 5000 nM.

Going from `CCCN(CCc1ccccc1)Cc1c(C(F)(F)F)nc2n1CCCN2c1c(C)cc(C)cc1C` to `Cc1cc(C)c(N2CCCn3c2nc(C(F)(F)F)c3CN(CCc2ccccc2)CC(F)(F)F)c(C)c1`, the Ki falls from 67 nM to 38 nM (1.8-fold).

Compared with `Cc1cc(C)c(N2CCCn3c2nc(C(F)(F)F)c3CN(CC2CCC2)CC(F)(F)F)c(C)c1`, `CCc1nc2n(c1C(=O)N(CC)Cc1ccccc1)CCC(=O)N2c1c(C)cc(C)cc1C` is higher in Ki: 27 nM for the first, > 5000 nM for the second. The first binds more tightly here.

test system: not listed separately; assay: Ratio of drug level in mouse brain to plasma at 32 mg/kg, ip after 30 mins; assay type: ADME, organism-based; design: dose 32 mg/kg, route intraperitoneal; details: not given; procedure, shortened: as §1

Work on `CCCN(Cc1c(C(F)(F)F)nc2n1CCCN2c1c(C)cc(C)cc1C)CC1CC1` yielded a Kp at 0.5 h of 1.2.
